The values that follow come from ChEMBL document CHEMBL1135915, “Structure-activity relationships in 1,4-benzodioxan-related compounds. 7. Selectivity of 4-phenylchroman analogues for alpha(1)-adrenoreceptor subtypes” (J Med Chem, 2002).

Experiment [1] addresses T1, Alpha-1A adrenergic receptor (Rattus norvegicus, UniProt P43140).
T1 sequence (P43140 whole entry): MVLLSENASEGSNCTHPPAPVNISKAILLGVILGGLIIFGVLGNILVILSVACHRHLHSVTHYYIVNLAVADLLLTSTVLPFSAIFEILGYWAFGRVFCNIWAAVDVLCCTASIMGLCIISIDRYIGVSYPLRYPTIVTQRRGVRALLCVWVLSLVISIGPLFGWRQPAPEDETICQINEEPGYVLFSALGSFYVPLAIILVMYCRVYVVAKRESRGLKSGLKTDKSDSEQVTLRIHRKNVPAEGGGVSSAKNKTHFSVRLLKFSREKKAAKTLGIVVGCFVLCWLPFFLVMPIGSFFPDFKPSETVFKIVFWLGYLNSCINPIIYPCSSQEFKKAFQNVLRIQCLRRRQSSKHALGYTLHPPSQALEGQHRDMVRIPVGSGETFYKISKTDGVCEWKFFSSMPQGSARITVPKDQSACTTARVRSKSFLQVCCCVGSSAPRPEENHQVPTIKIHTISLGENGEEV
The experiment in a line: Antagonistic affinity tested against isolated Rat Prostatic Vas Deferens Alpha-1A adrenergic receptor. It counts as functional, tissue-based. The conditions noted are these: read-out: pA2 (converted).

Experiment [2] deals with T2, Alpha-1D adrenergic receptor (Rattus norvegicus, UniProt P23944).
T2 sequence (P23944 whole entry): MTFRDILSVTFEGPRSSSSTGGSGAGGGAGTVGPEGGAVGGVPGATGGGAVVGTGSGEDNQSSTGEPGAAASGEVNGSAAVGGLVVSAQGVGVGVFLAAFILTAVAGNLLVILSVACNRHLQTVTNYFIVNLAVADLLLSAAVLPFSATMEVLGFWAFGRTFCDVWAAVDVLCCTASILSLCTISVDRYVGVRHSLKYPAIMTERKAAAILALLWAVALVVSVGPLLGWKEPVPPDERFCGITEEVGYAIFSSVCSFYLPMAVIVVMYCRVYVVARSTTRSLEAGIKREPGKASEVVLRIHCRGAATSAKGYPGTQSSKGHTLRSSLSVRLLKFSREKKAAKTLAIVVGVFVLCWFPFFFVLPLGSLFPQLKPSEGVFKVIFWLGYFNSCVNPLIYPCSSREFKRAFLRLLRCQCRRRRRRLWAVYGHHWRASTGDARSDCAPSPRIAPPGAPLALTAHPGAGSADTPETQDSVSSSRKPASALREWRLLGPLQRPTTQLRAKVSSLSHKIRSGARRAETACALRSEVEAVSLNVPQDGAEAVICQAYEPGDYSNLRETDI
The experiment in a line: Antagonistic affinity tested against isolated Rat Thoracic Aorta Alpha-1D adrenergic receptor. It counts as functional, tissue-based. The conditions noted are these: read-out: pA2 (converted).

The target of experiment [3] is T1, Alpha-1A adrenergic receptor. The experiment in a line: Antagonistic affinity tested against isolated Rat Prostate Alpha-1A adrenergic receptor. It is filed as functional. The conditions noted are these: read-out: pA2 (converted). In outline: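 Prostate strips from male Wistar rats (275-300 g), 2 g tension in modified Krebs at 37 °C, 95% O2/5% CO2, pH 7.4, primed with 1.0 µM (-)-noradrenaline. After 90 min wash, a cumulative noradrenaline curve was run, then a second after 30 min antagonist equilibration. Single antagonist concentration in the range 0.01-1 µM; pKB by van Rossum.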

Experiment [4] concerns the target T3, Alpha-1B adrenergic receptor (Rattus norvegicus, UniProt P15823).
T3 sequence (P15823 whole entry): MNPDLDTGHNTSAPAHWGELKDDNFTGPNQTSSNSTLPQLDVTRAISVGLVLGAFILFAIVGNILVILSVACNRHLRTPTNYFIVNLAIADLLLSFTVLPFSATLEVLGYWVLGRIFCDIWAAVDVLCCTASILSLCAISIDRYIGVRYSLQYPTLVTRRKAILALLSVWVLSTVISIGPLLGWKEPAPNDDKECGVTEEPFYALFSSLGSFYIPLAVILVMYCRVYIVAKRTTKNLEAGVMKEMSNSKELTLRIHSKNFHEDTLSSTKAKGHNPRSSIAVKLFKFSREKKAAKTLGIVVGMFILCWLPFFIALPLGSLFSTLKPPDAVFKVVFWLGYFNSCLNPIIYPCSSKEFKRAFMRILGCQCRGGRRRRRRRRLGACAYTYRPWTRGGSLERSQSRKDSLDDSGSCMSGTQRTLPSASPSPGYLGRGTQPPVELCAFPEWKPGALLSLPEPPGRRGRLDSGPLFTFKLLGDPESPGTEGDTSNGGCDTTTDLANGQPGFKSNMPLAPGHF
Kind of experiment: Antagonistic affinity tested against isolated Rat Spleen Alpha-1B adrenergic receptor. The conditions noted are these: read-out: pA2 (converted). It counts as functional. In outline:
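Rat spleen strips, 1 g resting tension, in Krebs with 4.0 µM propranolol and 0.01 mM K2EDTA, equilibrated 2 h. Cumulative isometric (-)-phenylephrine curves at 30 min intervals; the second served as control.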

The target in experiment [5] is T4, Alpha-1D adrenergic receptor (Homo sapiens, UniProt P25100).
T4 sequence (P25100 whole entry): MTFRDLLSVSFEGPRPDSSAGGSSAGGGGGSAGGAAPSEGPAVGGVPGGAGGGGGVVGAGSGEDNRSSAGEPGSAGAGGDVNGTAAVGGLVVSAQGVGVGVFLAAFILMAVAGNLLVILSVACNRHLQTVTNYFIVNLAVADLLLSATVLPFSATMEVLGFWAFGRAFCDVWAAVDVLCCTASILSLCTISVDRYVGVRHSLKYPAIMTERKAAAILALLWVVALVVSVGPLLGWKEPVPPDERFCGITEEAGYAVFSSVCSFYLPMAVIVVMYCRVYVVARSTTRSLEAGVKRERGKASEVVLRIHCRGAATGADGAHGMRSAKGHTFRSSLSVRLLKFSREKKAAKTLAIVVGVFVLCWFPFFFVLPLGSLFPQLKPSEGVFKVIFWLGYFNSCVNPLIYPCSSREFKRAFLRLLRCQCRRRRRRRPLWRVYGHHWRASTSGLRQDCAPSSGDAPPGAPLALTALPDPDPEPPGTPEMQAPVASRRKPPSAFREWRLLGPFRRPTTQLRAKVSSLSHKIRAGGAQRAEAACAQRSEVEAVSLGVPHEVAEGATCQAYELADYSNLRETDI
Kind of experiment: Affinity constant on CHO cells expressing Human recombinant Alpha-1D adrenergic receptor. It counts as cell-based.

Experiment [6] deals with T5, Alpha-1A adrenergic receptor (Homo sapiens, UniProt P35348).
T5 sequence (P35348 whole entry): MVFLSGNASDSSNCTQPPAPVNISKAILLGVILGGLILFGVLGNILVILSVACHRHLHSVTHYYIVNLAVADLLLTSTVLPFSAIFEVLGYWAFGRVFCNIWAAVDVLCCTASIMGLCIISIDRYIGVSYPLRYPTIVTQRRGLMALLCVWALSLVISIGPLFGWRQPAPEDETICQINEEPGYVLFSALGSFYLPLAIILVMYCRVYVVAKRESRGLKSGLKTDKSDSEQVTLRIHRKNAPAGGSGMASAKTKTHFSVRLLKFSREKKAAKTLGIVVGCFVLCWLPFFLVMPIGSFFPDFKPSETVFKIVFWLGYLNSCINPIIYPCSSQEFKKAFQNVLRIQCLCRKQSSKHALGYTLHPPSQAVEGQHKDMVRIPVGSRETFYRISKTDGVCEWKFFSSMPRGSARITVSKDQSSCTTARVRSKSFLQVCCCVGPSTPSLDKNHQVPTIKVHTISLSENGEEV
The experiment in a line: Affinity constant on CHO cells expressing Human recombinant Alpha-1A adrenergic receptor. It is filed as cell-based.

Experiment [7] concerns the target T6, Alpha-1B adrenergic receptor (Homo sapiens, UniProt P35368).
T6 sequence (P35368 whole entry): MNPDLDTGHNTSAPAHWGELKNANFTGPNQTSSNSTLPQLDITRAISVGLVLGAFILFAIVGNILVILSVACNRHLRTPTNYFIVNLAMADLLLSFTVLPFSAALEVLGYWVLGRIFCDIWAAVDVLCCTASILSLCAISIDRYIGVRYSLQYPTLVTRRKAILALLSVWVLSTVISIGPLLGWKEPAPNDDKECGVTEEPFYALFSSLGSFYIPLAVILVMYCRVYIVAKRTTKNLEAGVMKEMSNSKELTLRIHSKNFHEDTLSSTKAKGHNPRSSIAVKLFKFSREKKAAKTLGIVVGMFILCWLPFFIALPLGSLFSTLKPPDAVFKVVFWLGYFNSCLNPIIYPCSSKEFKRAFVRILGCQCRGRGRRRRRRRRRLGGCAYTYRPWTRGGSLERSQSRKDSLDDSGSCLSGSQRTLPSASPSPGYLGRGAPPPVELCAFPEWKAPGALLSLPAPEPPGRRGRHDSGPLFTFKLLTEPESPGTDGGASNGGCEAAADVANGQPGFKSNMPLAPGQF
The experiment in a line: Affinity constant on CHO cells expressing Human recombinant Alpha-1B adrenergic receptor. It counts as cell-based.

In experiment [8] the target is T7, 5-hydroxytryptamine receptor 1A (Homo sapiens, UniProt P08908).
T7 sequence (P08908 whole entry): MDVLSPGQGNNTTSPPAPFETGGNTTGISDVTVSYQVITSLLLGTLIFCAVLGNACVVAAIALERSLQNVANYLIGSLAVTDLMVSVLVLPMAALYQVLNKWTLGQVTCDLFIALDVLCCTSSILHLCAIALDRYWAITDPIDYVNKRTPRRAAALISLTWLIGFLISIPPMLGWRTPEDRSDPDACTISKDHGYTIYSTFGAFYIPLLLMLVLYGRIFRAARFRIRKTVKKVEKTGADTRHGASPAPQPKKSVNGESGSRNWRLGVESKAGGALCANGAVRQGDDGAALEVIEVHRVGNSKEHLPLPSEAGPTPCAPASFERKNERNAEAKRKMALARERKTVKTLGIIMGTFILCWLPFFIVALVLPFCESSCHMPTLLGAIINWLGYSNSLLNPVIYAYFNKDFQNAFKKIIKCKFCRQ
The experiment in a line: Affinity constant on HeLa cells expressing Human recombinant 5-hydroxytryptamine receptor 1A.

Turning to `COc1cccc(OC)c1OCCNCC1COc2ccccc2O1` (stereo not drawn), the figures for the Kb in experiment [1], in experiment [2] and in experiment [3] were 0.309 nM, 1.58 nM and 0.537 nM, respectively.
Regarding `COc1cccc(OC)c1OCCNC[C@@H]1Oc2ccccc2O[C@H]1c1ccccc1`, the Kb in experiment [1] was 5.75 nM; in experiment [2], 32.4 nM; in experiment [4], 2510 nM; in experiment [3], 5.89 nM.
As a reminder, the Ki is a measure of affinity in units of concentration, obtained from inhibition or displacement. With `COc1cccc(OC)c1OCCNC[C@H]1C[C@H](c2ccccc2)c2ccccc2S1`, the inhibition constant (Ki) in experiment [5] was 22.9 nM; in experiment [6] it was 2.34 nM; in experiment [7], 27.5 nM; in experiment [8] it was 10.2 nM. Moreover, the Kb in experiment [1] is 209 nM; in experiment [2], 61.7 nM; in experiment [4], 302 nM; in experiment [3], 107 nM.
As for `COc1cccc(OC)c1OCCNCC1Cc2ccccc2C(c2ccccc2)C1` (stereo not drawn), the Ki is 17 nM in experiment [5], 0.513 nM in experiment [6], 12.3 nM in experiment [7] and 6.31 nM in experiment [8]. Further, the Kb in experiment [1] was 178 nM; in experiment [2], 91.2 nM; in experiment [4], 110 nM; in experiment [3], 288 nM.
With `COc1cccc(OC)c1OCCNC[C@@H]1C[C@H](c2ccccc2)c2ccccc2O1`, the inhibitory constant (Ki) in experiment [5] was 0.0891 nM; in experiment [6] it was 0.0501 nM; in experiment [7], 0.0398 nM; in experiment [8], 6.46 nM. Moreover, the Kb was 1.32 nM in experiment [1], 0.275 nM in experiment [2], 28.8 nM in experiment [4] and 1.12 nM in experiment [3].
As to `COc1cccc(OC)c1OCCNCCOc1ccccc1Cc1ccccc1`, the Ki in experiment [5] is 3.63 nM; in experiment [6], 0.398 nM; in experiment [7], 2.82 nM; in experiment [8] it was 10.7 nM. The Kb in experiment [1] was 58.9 nM; in experiment [2], 16.6 nM; in experiment [4] it was 67.6 nM; in experiment [3], 33.9 nM.
Regarding `COc1cccc(OC)c1OCCNCC1CC(c2ccccc2)c2ccccc2S1` (stereo not drawn), the Ki was 0.437 nM in experiment [5], 0.0891 nM in experiment [6], 1.15 nM in experiment [7] and 15.1 nM in experiment [8]. The Kb in experiment [1] was 6.17 nM; in experiment [2] it was 17.4 nM; in experiment [4] it was 155 nM; in experiment [3], 4.9 nM.
Turning to `COc1cccc(OC)c1OCCNCC1CC(c2ccccc2)c2ccccc2C1=O` (stereo not drawn), the inhibition constant Ki was 0.182 nM in experiment [5], 0.251 nM in experiment [6], 1.23 nM in experiment [7] and 11 nM in experiment [8]. The Kb in experiment [1] is 0.447 nM; in experiment [2], 2 nM; in experiment [4], 26.3 nM; in experiment [3], 0.347 nM.
`COc1ccccc1N1CCN(CCN2C(=O)CC3(CCCC3)CC2=O)CC1` [BMY-7378]: the Kb in experiment [4] is 33.1 nM. For the same compound, the inhibitory constant (Ki) in experiment [7] is 708 nM; in experiment [8] it was 0.372 nM.
